Columns and labels:
Assay type in all cases: functional
[1] = tested on: Mus musculus; test: Anticonvulsant activity when administered 100 mg/kg orally in mice Maximal electroshock (MES); settings: route oral
Summary of the method: (§1)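 Female Swiss CD1 mice (18-23 g), groups of 10, were dosed orally at 20 mL/kg. Test compounds were given in dilute HCl (pH 3) and references in 5% gum tragacanth, 60 min before a 60-V alternating current for 0.3 s through corneal electrodes. Protection meant abolition of the hindlimb tonic extensor component.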

[2] = tested on: Mus musculus; test: Evaluated for the sedative property by the rotarod test at 100 mg/kg.
Summary of the method: (§2)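 Motor coordination was tested on the rotorod in groups of 10 female Swiss CD1 mice (18-23 g). Drug or vehicle was given orally, test compounds in dilute HCl (pH 3), 60 min before testing.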

[3] = tested on: Mus musculus; test: Evaluated for Bicuculline-induced seizures (anticonvulsant activity) when administered at 100 mg/kg orally in mice.; settings: route oral
Summary of the method: (§3)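 Female Swiss CD1 mice (18-23 g) were dosed orally at 20 mL/kg, test compounds in dilute HCl (pH 3) and references in gum tragacanth. Protection against bicuculline- or pentylenetetrazole-induced clonic/tonic seizures and lethality was scored.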

[4] = tested on: Mus musculus; test: Evaluated for Bicuculline-induced lethality (anticonvulsant activity) when administered 100 mg/kg orally in mice.; settings: route oral
Summary of the method: (§4)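 Female Swiss albino CD1 mice (18-23 g), oral dosing (20 mL/kg); test compounds dissolved in dilute HCl (pH 3), reference drugs suspended in 5% gum tragacanth. Bicuculline challenge, scoring protection from seizures and from lethality. […] Weakly active agents reported as percent protected at the stated dose.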

[5] = tested on: Mus musculus; test: Evaluated for Bicuculline-induced lethality (anticonvulsant activity) when administered orally in mice.; settings: po; summary of the method: as §4
[6] = tested on: Mus musculus; test: Evaluated for Bicuculline-induced seizures (anticonvulsant activity) when administered orally in mice.; settings: po; summary of the method: as §3
[7] = species on record: Mus musculus; test: Sedative property by the rotarod test; summary of the method: as §2
[8] = tested on: Mus musculus; test: Evaluated for anticonvulsant activity when administered orally in mice by Maximal electroshock (MES).; settings: po; summary of the method: as §1
[9] = species on record: Papio hamadryas; test: Antagonist activity to generalized seizures Photically induced seizures in senegalese Papio papio baboons
Summary of the method: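 Naturally photosensitive baboons of both sexes (4-7 kg) were dosed orally, test compounds in dilute HCl (pH 3) and references in 5% gum tragacanth, at 4 mL/kg. They were photically stimulated at hourly intervals afterwards, and the myoclonic response was graded after Killam. Threshold active dose is the first dose that protected at least two of four animals for at least 2 h.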

[10] = tested on: Mus musculus; test: Anticonvulsant activity in Clonic seizures when administered orally in mice; settings: po; summary of the method: as §3
[11] = tested on: Mus musculus; test: Anticonvulsant activity in tonic seizures when administered orally in mice; settings: po
[12] = species on record: Mus musculus; test: Sedative properties by the rotarod test; summary of the method: as §2
[13] = species on record: Rattus norvegicus; test: Antagonist activity to generalized seizures kindled amygdaloid seizures in rats
Summary of the method: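 Male Sprague-Dawley rats (200-500 g), groups of 10, carried platinum electrodes in the right basolateral amygdala. They counted as kindled after stage-5 seizures on 3 consecutive days at 30-90 μA. A control stimulation was followed by an oral dose (5 mL/kg) and restimulation 1 h later. After-discharge duration and Racine seizure stage were compared with vehicle.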

[14] = tested on: Mus musculus; test: Anticonvulsant activity in Maximal electroshock (MES) when administered orally in mice; settings: po; summary of the method: as §1
[15] = tested on: Mus musculus; test: Compound was evaluated for Bicuculline-induced seizures (anticonvulsant activity)when administered orally in mice; settings: po; summary of the method: as §4

O=C(Nc1cccc(Cl)c1)OC1CCN(c2ccc(-c3ccccc3Cl)nn2)CC1
Protected [1]: 35% | Protected [2]: 0% | Protected [3]: 0%

OC1CCN(c2ccc(-c3ccc(Cl)c(Cl)c3)nn2)CC1
Protected [4]: 20% | Protected [1]: 25% | Protected [2]: 100% | Protected [3]: 0%

O=C(OC1CCN(c2ccc(-c3ccccc3Cl)nn2)CC1)C1CC1
ED50 [5]: 71 mg/kg | Protected [1]: 60% | Protected [2]: 0%

Cc1cc(Cl)ccc1-c1ccc(N2CCC(O)CC2)nn1
ED50 [5]: 10 mg/kg | ED50 [6]: 10 mg/kg | ED50 [7]: 64 mg/kg | ED50 [8]: 10 mg/kg

Cc1ccc(-c2ccc(N3CCC(O)CC3)nn2)c(Cl)c1
ED50 [5]: 16 mg/kg | ED50 [6]: 17 mg/kg | ED50 [7]: 48 mg/kg | ED50 [8]: 21 mg/kg

CNC(=O)OC1CCN(c2ccc(-c3ccc(Cl)cc3)nn2)CC1
Protected [1]: 20% | Protected [2]: 0% | Protected [3]: 20%

CCCCNC(=O)OC1CCN(c2ccc(-c3ccc(Cl)cc3)nn2)CC1
Protected [1]: 0% | Protected [2]: 0% | Protected [3]: 0%

OC1CCN(c2ccc(-c3ccccc3)nn2)CC1
ED50 [5]: 41 mg/kg | Protected [2]: 0%

Clc1ccccc1-c1ccc(N2CCC3(CC2)OCCO3)nn1
Protected [4]: 30% | Protected [2]: 0% | Protected [3]: 40%

CNC(=O)OC1CCN(c2ccc(-c3ccc(Cl)cc3Cl)nn2)CC1
ED50 [5]: 1.4 mg/kg | ED50 [6]: 1.4 mg/kg | ED50 [7]: 20 mg/kg | ED50 [8]: 5.5 mg/kg

CCCC(=O)OC1CCN(c2ccc(-c3ccc(Cl)cc3Cl)nn2)CC1
ED50 [5]: 30 mg/kg | ED50 [6]: 31 mg/kg | ED50 [7]: 30 mg/kg | ED50 [8]: 50 mg/kg

CNC(=O)OC1CCN(c2ccc(-c3cccs3)nn2)CC1
Protected [4]: 20% | Protected [1]: 10% | Protected [2]: 10% | Protected [3]: 0%

O=[N+]([O-])c1ccccc1-c1ccc(N2CCC(O)CC2)nn1
ED50 [5]: 57 mg/kg | Protected [2]: 0%

OC1CCN(c2ccc(-c3ccccc3F)nn2)CC1
ED50 [5]: 34 mg/kg | Protected [2]: 0%

COc1ccc(-c2ccc(N3CCC(O)CC3)nn2)cc1
Protected [1]: 50% | Protected [2]: 0% | Protected [3]: 20%

OC1CCN(c2ccc(-c3ccccc3Cl)nn2)CC1 [LODAXAPRINE]
Threshold active dose [9]: 40 mg/kg | ED50 [5]: 34 mg/kg | ED50 [10]: 77 mg/kg | ED50 [11]: 29 mg/kg | ED50 [12]: 138 mg/kg | Threshold active dose [13]: 20 mg/kg

OC1CCN(c2ccc(-c3cccs3)nn2)CC1
Protected [1]: 0% | Protected [2]: 0% | Protected [3]: 0%

O=[N+]([O-])c1ccc(-c2ccc(N3CCC(O)CC3)nn2)cc1
ED50 [5]: 57 mg/kg | ED50 [6]: 54 mg/kg | Protected [1]: 40%

OC1CCN(c2ccc(-c3ccc(Cl)cc3Cl)nn2)CC1 [ENDIXAPRINE]
Threshold active dose [9]: 50 mg/kg | ED50 [5]: 8.5 mg/kg | ED50 [6]: 8.5 mg/kg | ED50 [10]: 18 mg/kg | ED50 [11]: 11 mg/kg | ED50 [12]: 34 mg/kg | ED50 [14]: 14 mg/kg | Threshold active dose [13]: 20 mg/kg

OC1CCCN(c2ccc(-c3ccccc3Cl)nn2)C1 (configuration not stated)
Protected [1]: 15% | Protected [2]: 0% | Protected [3]: 0%

OC1CCN(c2ccc(-c3cccc4ccccc34)nn2)CC1
Protected [4]: 0% | Protected [2]: 0% | Protected [3]: 40%

CCC1(c2ccccc2)C(=O)NC(=O)NC1=O [PHENOBARBITAL]
Threshold active dose [9]: 5 mg/kg | ED50 [5]: 5.2 mg/kg | ED50 [10]: 15 mg/kg | ED50 [11]: 7 mg/kg | ED50 [12]: 61 mg/kg | ED50 [14]: 5.4 mg/kg | Threshold active dose [13]: 20 mg/kg | ED50 [15]: 5.8 mg/kg

CCC(=O)OC1CCN(c2ccc(-c3ccc(Cl)cc3Cl)nn2)CC1
ED50 [5]: 13 mg/kg | ED50 [6]: 16 mg/kg | ED50 [7]: 71 mg/kg | ED50 [8]: 50 mg/kg

CNC(=O)OC1CCN(c2ccc(-c3cccc(Cl)c3)nn2)CC1
Protected [4]: 0% | Protected [1]: 40% | Protected [2]: 0% | Protected [3]: 10%

CC(C)(C)C(=O)OC1CCN(c2ccc(-c3ccccc3Cl)nn2)CC1
Protected [1]: 0% | Protected [2]: 0% | Protected [3]: 0%

OC1CCN(c2ccc(-c3ccsc3)nn2)CC1
Protected [4]: 20% | Protected [1]: 80% | Protected [2]: 0% | Protected [3]: 10%
